As a reminder, the EC50 is the concentration needed to bring the measured effect to its halfway point.

Consider 14 compounds from PubChem BioAssay AID2609 (Broad Institute, 2010).

The assay relates to BJeLR fibroblasts viability, Alamar Blue fluorescence, 48 h. Put plainly: viability loss in engineered Ras-driven BJ cells – cell-based, alamar blue fluorescence, powder samples, dose response (AID 2609). In outline:
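Medium: DMEM/M199 with heat-inactivated FBS; measure: cell viability from alamar blue fluorescence signal; schedule: 48 h compound treatment at 37 °C, ~16 h dye; signal: Alamar blue fluorescence, ex 544/em 590 nm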
(Resazurin is reduced to fluorescent resorufin, in cell work by metabolically active cells.)

Consider `COc1ccc(N(C(=O)CCl)C(C(=O)NCCc2ccccc2)c2cccs2)cc1Cl` (centres undefined), for which the EC50 was 0.99 µM.
`O=C(CCl)N=c1sccn1Cc1ccccc1Cl`: the EC50 is 4.94 µM.
In the case of `Cc1ccc(N(C(=O)CCl)C(C(=O)NC2CCCCC2)c2cccnc2)cc1C` (centres undefined), the EC50 was 1.4 µM.
In the case of `COc1ccc(C(C(=O)NC2CCCCC2)N(C(=O)CCl)c2ccc(C)cc2)cc1` (centres undefined), the EC50 was 8.33 µM.
In the case of `CCCCCCCN(C(=O)CCl)c1cccc(C)c1`, the half-maximal effective concentration (EC50) is 3.44 µM.
Turning to `COC(=O)[C@@H]1Cc2c([nH]c3ccccc23)C(C)(C)N1C(=O)CCl`, the EC50 is 4.01 µM.
Turning to `COc1cccc(N(C(=O)CCl)C(C(=O)NCCc2ccccc2)c2cccs2)c1` (centres undefined), the EC50 was 2.35 µM.
With `CCOc1ccc(Nc2nc(N)nc(CCl)n2)cc1` the figure was 2.21 µM; with `Nc1nc(CCl)nc(Nc2ccc3ccccc3c2)n1`, 2.5 µM.
To `C=CCOc1ccccc1CN(C(=O)CCl)c1ccc2c(c1)OCO2` belongs 7.65 µM.
To `Cc1ccc(C2CC(c3cccs3)=NN2C(=O)CCl)cc1` (centres undefined) belongs 2.92 µM.
`COc1ccc(CN(CCC(c2ccccc2)c2ccc(OC(C)C)cc2)C(=O)CCl)cc1OC` (centres undefined): the EC50 was 0.89 µM.
To `COc1ccc(C(C(=O)NC2CCCCC2)N(C(=O)CCl)c2cccc(Cl)c2)cc1` (centres undefined) belongs 3.19 µM; to `COc1ccc(N(C(=O)CCl)C(C(=O)NCCc2ccccc2)c2cccs2)cc1` (centres undefined), 1.69 µM.
